Laboratory results reported in ChEMBL document CHEMBL3997797 (J Med Chem, 2017).

What was measured:
Liver carboxylesterase 1 [1] = molecular target: T1, Liver carboxylesterase 1 (Homo sapiens, UniProt P23141); assay: Inhibition of human liver CES1 expressed in baculovirus infected sf9 cells using o-nitrophenyl acetate as substrate monitored at 15 secs interval for 5 mins
T1 sequence (P23141 whole entry): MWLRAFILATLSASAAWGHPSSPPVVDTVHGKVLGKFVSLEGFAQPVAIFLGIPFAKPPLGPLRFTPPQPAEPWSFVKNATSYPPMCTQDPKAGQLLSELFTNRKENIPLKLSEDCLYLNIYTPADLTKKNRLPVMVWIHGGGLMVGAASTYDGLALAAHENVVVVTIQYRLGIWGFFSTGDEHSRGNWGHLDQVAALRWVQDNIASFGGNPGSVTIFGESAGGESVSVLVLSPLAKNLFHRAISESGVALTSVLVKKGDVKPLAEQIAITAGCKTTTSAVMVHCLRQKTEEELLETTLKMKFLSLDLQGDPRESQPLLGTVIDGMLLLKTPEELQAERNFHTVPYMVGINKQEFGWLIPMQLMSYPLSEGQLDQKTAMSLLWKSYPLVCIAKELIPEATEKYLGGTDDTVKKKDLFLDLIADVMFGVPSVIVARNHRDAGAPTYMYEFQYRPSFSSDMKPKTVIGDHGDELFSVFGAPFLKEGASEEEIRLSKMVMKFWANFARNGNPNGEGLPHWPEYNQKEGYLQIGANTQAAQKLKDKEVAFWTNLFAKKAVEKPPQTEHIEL
Summary of the method: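 Purified hCE1 secreted from baculovirus-infected Sf9 cells, isolated from serum-free medium by preparative isoelectric focusing and chromatography. o-NPA hydrolysis measured with at least 8 inhibitor concentrations, each point in quadruplicate. Fractional inhibition fitted to a general partial-inhibition model (α 0 to ∞, β 0 to 1). The best model was chosen by r2 and Akaike's information criterion, and Ki was calculated from that model.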

[2] = molecular target: Acetylcholinesterase (Homo sapiens) (UniProt P22303); assay: Inhibition of human AChE at 10 uM using acetylthiocholine as substrate by spectrophotometric method relative to control
Chain of Acetylcholinesterase (Homo sapiens) (P22303 whole entry): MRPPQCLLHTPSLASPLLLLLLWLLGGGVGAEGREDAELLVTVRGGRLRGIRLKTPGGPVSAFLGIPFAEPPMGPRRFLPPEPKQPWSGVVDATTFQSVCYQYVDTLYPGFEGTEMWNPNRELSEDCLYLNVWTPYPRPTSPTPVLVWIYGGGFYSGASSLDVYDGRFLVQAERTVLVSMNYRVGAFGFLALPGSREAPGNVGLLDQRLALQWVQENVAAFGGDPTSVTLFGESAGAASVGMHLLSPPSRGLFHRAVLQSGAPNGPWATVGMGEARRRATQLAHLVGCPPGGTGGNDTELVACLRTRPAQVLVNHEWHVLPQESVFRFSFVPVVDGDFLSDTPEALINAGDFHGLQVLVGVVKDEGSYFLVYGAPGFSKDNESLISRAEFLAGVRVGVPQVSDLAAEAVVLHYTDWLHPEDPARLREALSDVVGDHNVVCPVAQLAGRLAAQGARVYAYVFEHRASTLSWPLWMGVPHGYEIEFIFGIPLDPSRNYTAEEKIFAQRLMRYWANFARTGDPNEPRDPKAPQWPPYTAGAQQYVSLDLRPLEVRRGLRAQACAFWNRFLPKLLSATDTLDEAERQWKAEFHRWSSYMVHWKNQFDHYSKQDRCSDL

[3] = molecular target: T2, CES1 (liver carboxylesterase 1) (Homo sapiens, UniProt P23141); assay: Inhibition of human liver CES1 expressed in U373MG cells assessed as oseltamivir carboxylate formation at 5 uM using oseltamivir as substrate preincubated for 30 mins followed by compound washout and subsequent compound/substrate addition measured after 30 mins by UPLC-MS method relative to control; type: cell-based; parameters: scale not given: the % may be the effect or the level left; conditions: U373MG cells expressing human liver CES1, probe oseltamivir, read-out: Activity
T2 sequence (P23141 whole entry): T1 sequence (P23141 whole entry)
Summary of the method: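 U373MG cells expressing hCE1 (1 x 10^5/well) attached overnight. They were pretreated 30 min with 5 µM inhibitor, then media was replaced with fresh media containing 20 µM oseltamivir plus 5 µM inhibitor for 30 min. Media was mixed with an equal volume of acetonitrile and metabolites were quantified by UPLC-MS. Run in duplicate with DMSO control.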

[4] = Drug metabolism in DMSO/sodium phosphate buffer assessed as tautomerization at pH 3 to 11 by UV-spectroscopic method; type: physicochemical
Summary of the method: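 UV absorbance spectra recorded in aqueous 20% DMSO:80% 200 mM sodium phosphate buffer across a range of pH values to follow tautomeric form.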

[5] = molecular target: T2, CES1 (liver carboxylesterase 1); assay: Inhibition of human liver CES1 expressed in baculovirus infected sf9 cells at 10 uM using o-nitrophenyl acetate as substrate monitored at 15 secs interval for 5 mins relative to control; conditions: probe o-nitrophenyl acetate
Summary of the method: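 Purified secreted hCE1 from Sf9 culture medium, isolated by isoelectric focusing and chromatography. Inhibitor tested at a single concentration of 10 µM against o-NPA hydrolysis. Read-out is percent inhibition.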

CES2 (cocaine esterase) [6] = molecular target: T3, CES2 (cocaine esterase) (Homo sapiens, UniProt O00748); assay: Inhibition of human intestinal CES2 expressed in baculovirus infected sf9 cells at 10 uM using o-nitrophenyl acetate as substrate monitored at 15 secs interval for 5 mins relative to control; conditions: probe o-nitrophenyl acetate
T3 sequence (O00748 whole entry): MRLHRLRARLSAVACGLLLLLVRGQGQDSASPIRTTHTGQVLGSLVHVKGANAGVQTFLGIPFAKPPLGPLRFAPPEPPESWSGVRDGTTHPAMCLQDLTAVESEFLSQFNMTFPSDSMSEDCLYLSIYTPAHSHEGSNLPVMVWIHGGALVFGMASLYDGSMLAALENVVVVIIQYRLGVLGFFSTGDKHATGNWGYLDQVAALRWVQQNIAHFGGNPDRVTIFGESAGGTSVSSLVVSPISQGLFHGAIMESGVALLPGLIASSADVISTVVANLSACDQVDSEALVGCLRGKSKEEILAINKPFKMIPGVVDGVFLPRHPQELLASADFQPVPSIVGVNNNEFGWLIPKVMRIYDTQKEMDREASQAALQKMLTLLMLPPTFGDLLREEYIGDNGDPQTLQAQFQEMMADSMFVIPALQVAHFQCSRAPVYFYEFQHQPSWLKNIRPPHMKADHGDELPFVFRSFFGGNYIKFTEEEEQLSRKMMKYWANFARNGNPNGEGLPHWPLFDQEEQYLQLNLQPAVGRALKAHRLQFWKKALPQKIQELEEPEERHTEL

Liver carboxylesterase 1 [7] = molecular target: T1, Liver carboxylesterase 1; assay: Inhibition of human liver CES1 expressed in baculovirus infected sf9 cells using oseltamivir as substrate
CES2 (cocaine esterase) [8] = molecular target: T3, CES2 (cocaine esterase); assay: Inhibition of human intestinal CES2 expressed in U373MG cells assessed as 7-ethyl-10-hydroxycamptothecin formation at 5 uM using irinotecan as substrate preincubated for 1 hr followed by substrate addition measured after 5 mins by HPLC method relative to control; type: cell-based; parameters: scale not given: the % may be the effect or the level left; conditions: U373MG cells expressing human intestinal CES2, probe irinotecan, read-out: Activity
Homo sapiens = species: Homo sapiens; assay: Selectivity ratio of Ki for human intestinal CES2 to Ki for human liver CES1
Cocaine esterase = molecular target: T4, Cocaine esterase (Homo sapiens, UniProt O00748); assay: Inhibition of human intestinal CES2 expressed in baculovirus infected sf9 cells using o-nitrophenyl acetate as substrate monitored at 15 secs interval for 5 mins
T4 sequence (O00748 whole entry): T3 sequence (O00748 whole entry)

U373 MG [9] = assay: Growth inhibition of human U373MG cells after 72 hrs; type: cell-based, U-373MG ATCC
U373 MG [10] = assay: Cytotoxicity against human U373MG cells assessed as cell viability after 30 mins relative to control; type: cell-based; conditions: u-373mg atcc, 0.5 h

O=C1C=C(Oc2ccccc2)c2ccccc2C1=O
Ki (Liver carboxylesterase 1 [1]): 23.8 nM | inhibition [2]: 11% | activity at 0.5 h, 5 µM [3]: 19% | Drug metabolism [4]: Metabolite_Notdetected

O=C1C=C(Nc2ccc(I)cc2)c2ccccc2C1=O
inhibition at 5 min, 10 µM [5]: 41% | inhibition [2]: 16% | inhibition at 5 min, 10 µM (CES2 (cocaine esterase) [6]): 10%

Cc1ccc(NC2=CC(=O)C(=O)c3ccccc32)cc1
inhibition at 5 min, 10 µM [5]: 44% | inhibition [2]: 17% | inhibition at 5 min, 10 µM (CES2 (cocaine esterase) [6]): 15%

COc1ccc(NC2=CC(=O)C(=O)c3ccccc32)cc1
inhibition at 5 min, 10 µM [5]: 26% | inhibition [2]: 5% | inhibition at 5 min, 10 µM (CES2 (cocaine esterase) [6]): 12%

O=C1C=C(Nc2ccc(Cl)cc2)c2ccccc2C1=O
inhibition at 5 min, 10 µM [5]: 33% | inhibition [2]: 23% | inhibition at 5 min, 10 µM (CES2 (cocaine esterase) [6]): 22%

CN(C1=CC(=O)C(=O)c2ccccc21)c1ccc(Cl)cc1
Ki (Liver carboxylesterase 1 [7]): 12.9 nM | Ki (Liver carboxylesterase 1 [1]): 19.2 nM | inhibition [2]: 4% | activity at 0.5 h, 5 µM [3]: 5% | inhibition at 5 min, 10 µM (CES2 (cocaine esterase) [6]): 30% | activity at 5 min, 5 µM (CES2 (cocaine esterase) [8]): 91%

CN(C1=CC(=O)C(=O)c2ccccc21)c1ccc(I)cc1
Ki (Liver carboxylesterase 1 [7]): 148 nM | Ki (Liver carboxylesterase 1 [1]): 400 to 408 nM | inhibition [2]: 31% | Ratio Ki (Homo sapiens): 4 to 11 | Ki (Cocaine esterase): 284 nM | inhibition at 5 min, 10 µM (CES2 (cocaine esterase) [6]): 83%

CC1(C)CCC2=C(O1)c1ccccc1C(=O)C2=O [LAPACHONE]
Ki (Liver carboxylesterase 1 [1]): 1220 nM | inhibition [2]: 10% | activity at 0.5 h, 5 µM [3]: 12%

O=C1C=C(Oc2ccc(F)cc2)c2ccccc2C1=O
Ki (Liver carboxylesterase 1 [1]): 45.3 nM | inhibition [2]: 22% | activity at 0.5 h, 5 µM [3]: 25% | Drug metabolism [4]: Metabolite_Notdetected

O=C1C=C(Nc2ccccc2)c2ccccc2C1=O
inhibition at 5 min, 10 µM [5]: 30% | inhibition [2]: 5% | Drug metabolism [4]: Metabolite_Detected | inhibition at 5 min, 10 µM (CES2 (cocaine esterase) [6]): 12%

O=C1C=C(Oc2ccc(Cl)cc2)c2ccccc2C1=O
Ki (Liver carboxylesterase 1 [1]): 18.9 nM | inhibition [2]: 31% | activity at 0.5 h, 5 µM [3]: 20%

COc1ccc(OC2=CC(=O)C(=O)c3ccccc32)cc1
Ki (Liver carboxylesterase 1 [1]): 17.8 nM | inhibition [2]: 18% | activity at 0.5 h, 5 µM [3]: 14%

Cc1ccc(OC2=CC(=O)C(=O)c3ccccc32)cc1
Ki (Liver carboxylesterase 1 [1]): 4.44 nM | inhibition [2]: 8% | activity at 0.5 h, 5 µM [3]: 13%

CN(C1=CC(=O)C(=O)c2ccccc21)c1ccccc1
IC50 (U373 MG [9]): 12800 nM | Ki (Liver carboxylesterase 1 [7]): 32.1 nM | Activity (U373 MG [10]): 99% | Ki (Liver carboxylesterase 1 [1]): 90 nM | inhibition [2]: 3% | activity at 0.5 h, 5 µM [3]: 8% | Drug metabolism [4]: Metabolite_Notdetected | inhibition at 5 min, 10 µM (CES2 (cocaine esterase) [6]): 33% | activity at 5 min, 5 µM (CES2 (cocaine esterase) [8]): 77%

Cc1ccc(N(C)C2=CC(=O)C(=O)c3ccccc32)cc1
IC50 (U373 MG [9]): 4600 nM | Ki (Liver carboxylesterase 1 [7]): 4.9 nM | Activity (U373 MG [10]): 100% | Ki (Liver carboxylesterase 1 [1]): 11.1 nM | inhibition [2]: 3% | activity at 0.5 h, 5 µM [3]: 2% | inhibition at 5 min, 10 µM (CES2 (cocaine esterase) [6]): 25% | activity at 5 min, 5 µM (CES2 (cocaine esterase) [8]): 93%

COc1ccc(N(C)C2=CC(=O)C(=O)c3ccccc32)cc1
Ki (Liver carboxylesterase 1 [7]): 17.7 nM | Ki (Liver carboxylesterase 1 [1]): 81.6 nM | inhibition [2]: 1% | activity at 0.5 h, 5 µM [3]: 6% | inhibition at 5 min, 10 µM (CES2 (cocaine esterase) [6]): 7% | activity at 5 min, 5 µM (CES2 (cocaine esterase) [8]): 77%

O=C1C=C(Oc2ccc(Br)cc2)c2ccccc2C1=O
Ki (Liver carboxylesterase 1 [1]): 14.3 nM | inhibition [2]: 26% | activity at 0.5 h, 5 µM [3]: 47%

CN(C1=CC(=O)C(=O)c2ccccc21)c1ccc(Br)cc1
Ki (Liver carboxylesterase 1 [7]): 17.2 nM | Ki (Liver carboxylesterase 1 [1]): 16.1 nM | inhibition [2]: 12% | Ratio Ki (Homo sapiens): 4 to 11 | activity at 0.5 h, 5 µM [3]: 19% | Ki (Cocaine esterase): 1840 nM | activity at 5 min, 5 µM (CES2 (cocaine esterase) [8]): 89%

O=C1C=C(Oc2ccc(I)cc2)c2ccccc2C1=O
Ki (Liver carboxylesterase 1 [1]): 4.7 nM | inhibition [2]: 25%

CN(C1=CC(=O)C(=O)c2ccccc21)c1ccc(F)cc1
IC50 (U373 MG [9]): 3900 nM | Ki (Liver carboxylesterase 1 [7]): 37.6 nM | Activity (U373 MG [10]): 96% | Ki (Liver carboxylesterase 1 [1]): 163 nM | inhibition [2]: 1% | activity at 0.5 h, 5 µM [3]: 1% | Drug metabolism [4]: Metabolite_Notdetected | inhibition at 5 min, 10 µM (CES2 (cocaine esterase) [6]): 19% | activity at 5 min, 5 µM (CES2 (cocaine esterase) [8]): 92%

O=C1C=C(Nc2ccc(F)cc2)c2ccccc2C1=O
inhibition at 5 min, 10 µM [5]: 40% | inhibition [2]: 21% | inhibition at 5 min, 10 µM (CES2 (cocaine esterase) [6]): 14%

O=C1C=C(Nc2ccc(Br)cc2)c2ccccc2C1=O
inhibition at 5 min, 10 µM [5]: 26% | inhibition [2]: 16% | inhibition at 5 min, 10 µM (CES2 (cocaine esterase) [6]): 12%
